Source: EPA's CvTdb concentration-time database

Experiments:
human [1] = test: concentration in blood after dosing
Procedure, shortened: (§1)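 Data points giving concentration or amount against time came from published in vivo toxicokinetic studies and from two structured collections. PubMed searching, classifier screening and manual review located the studies. Most points were digitised from plot screenshots using WebPlotDigitizer, the rest were copied from tables, and all keep their reported units.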

rabbit = test: concentration in blood after dosing; conditions: dosed: hexachlorocyclohexane, 25 mg/kg, oral, female
Procedure, shortened: as §1

human [2] = test: concentration in expired air after dosing; conditions: dosed: methyl tert-butyl ether, 15 mg, oral, male
Procedure, shortened: as §1

human [3] = test: concentration in blood after dosing; negative times count back from the end of exposure; conditions: inhalation
Procedure, shortened: as §1

rat = test: concentration in blood after dosing; conditions: dosed: methylene chloride, male
frog = test: concentration in embryo medium after dosing; conditions: dosed: musk moskene, 400 ug/L embryo medium, dermal, duration: 10 days, xenopus laevis
Procedure, shortened: as §1

human [4] = test: concentration in urine after dosing; conditions: dosed: benzene, 30 mg/m^3, inhalation, duration: 4 hr, male
Procedure, shortened: as §1

human [5] = test: concentration in urine after dosing; negative times count back from the end of exposure; conditions: dosed: benzene, 30 mg/m^3, inhalation, duration: 4 hr, male
Procedure, shortened: as §1

human [6] = test: concentration in urine after dosing; conditions: dosed: benzene, 30 mg/m^3, inhalation, duration: 4 hr, male; remark: listed apart in the source
Procedure, shortened: as §1

CCOC(C)(C)C [ethyl tert-butyl ether]
concentration in blood [µM], human [1], dosed: ethyl tert-butyl ether, inhalation, duration: 4 hr
Conditions	2.045 h	4.023 h	4.057 h	6.068 h	7.977 h	9.972 h	11.98 h	23.9 h	61 s	184 s
4.5 ppm	0.371	0.117	–	–	–	–	–	–	1.32	–
40.6 ppm	3.35	–	1.94	1.75	0.941	1.1	0.762	0.171	–	12

ClC1C(Cl)C(Cl)C(Cl)C(Cl)C1Cl (configuration not stated) [hexachlorocyclohexane]
rabbit
Conditions	concentration in blood [ng/mL]
168 h	9220
336 h	12300
504 h	18400
672 h	24600
840 h	33800
1008 h	39900
1176 h	46100
1344 h	52200
1512 h	58400
1680 h	64500
1848 h	70700
2016 h	86000

COC(C)(C)C [methyl tert-butyl ether]
human [2]
Conditions	concentration in expired air [µM]
0.1656 h	0.077
0.3208 h	0.077
0.5071 h	0.05141
0.6649 h	0.03325
0.8305 h	0.02815
0.9935 h	0.02117
1.508 h	0.01295
1.995 h	0.009141
2.999 h	0.00625
3.99 h	0.002876
4.996 h	0.002574
5.99 h	0.00141

dosed: methyl tert-butyl ether
Conditions	concentration in blood [µM]
human [1], 0.01 h, 38.7 ppm, inhalation, duration: 4 hr	6.65
human [1], 2 h, 4.5 ppm, inhalation, duration: 4 hr	0.643
human [1], 2.004 h, 38.7 ppm, inhalation, duration: 4 hr	2.1
human [1], 3.94 h, 4.5 ppm, inhalation, duration: 4 hr	0.354
human [1], 3.996 h, 38.7 ppm, inhalation, duration: 4 hr	1.02
human [1], 6.01 h, 4.5 ppm, inhalation, duration: 4 hr	0.174
human [1], 6.012 h, 38.7 ppm, inhalation, duration: 4 hr	0.606
human [1], 7.951 h, 4.5 ppm, inhalation, duration: 4 hr	0.084
human [1], 8.029 h, 38.7 ppm, inhalation, duration: 4 hr	0.395
human [1], 10.04 h, 38.7 ppm, inhalation, duration: 4 hr	0.328
human [1], 12.06 h, 38.7 ppm, inhalation, duration: 4 hr	0.253
human [1], 22 s, 4.5 ppm, inhalation, duration: 4 hr	1.93
human [3], 0.2914 h, 25 ppm, duration: 4 hr, male	7.86
human [3], 0.5342 h, 25 ppm, duration: 4 hr, male	6.55
human [3], 0.9123 h, 25 ppm, duration: 4 hr, male	5.51
human [3], 2.155 h, 25 ppm, duration: 4 hr, male	3.31
human [3], 6.883 h, 25 ppm, duration: 4 hr, male	0.651
human [3], 20.1 h, 25 ppm, duration: 4 hr, male	0.04

human [3], dosed: methyl tert-butyl ether, 25 ppm, duration: 4 hr, male, during exposure
Conditions	concentration in blood [µM]
-4 h	0.117
-3.335 h	6.64
-2.225 h	7.88
-1.277 h	9.78
-0.1674 h	10.6

human [1], dosed: methyl tert-butyl ether, oral
Conditions	concentration in blood [µM]
0.9725 h, 5 mg	0.0994
1.015 h, 15 mg	0.685
1.991 h, 5 mg	0.0411
2.004 h, 15 mg	0.276
2.918 h, 15 mg	0.108
2.982 h, 5 mg	0.0272
3.947 h, 5 mg	0.0187
4.008 h, 15 mg	0.082
5.952 h, 5 mg	0.0131
5.987 h, 15 mg	0.0471
7.932 h, 5 mg	0.0117
7.966 h, 15 mg	0.0264
9.937 h, 5 mg	0.0101
9.945 h, 15 mg	0.0233
12 h, 15 mg	0.013
12.02 h, 5 mg	0.00899

ClCCl [methylene chloride]
Conditions	concentration in blood [ng/mL]
human [3], 1.928 h, dosed: methylene chloride, 350 ppm, duration: 6 hr	899
human [3], 2.051 h, dosed: methylene chloride, 100 ppm, duration: 6 hr	155
human [3], 5.959 h, dosed: methylene chloride, 100 ppm, duration: 6 hr	62.4
human [3], 6.02 h, dosed: methylene chloride, 350 ppm, duration: 6 hr	342
human [3], 16.03 h, dosed: methylene chloride, 100 ppm, duration: 6 hr	12
human [3], 16.07 h, dosed: methylene chloride, 350 ppm, duration: 6 hr	77.4
human [3], 23.99 h, dosed: methylene chloride, 350 ppm, duration: 6 hr	36
human [3], 276 s, dosed: methylene chloride, 350 ppm, duration: 6 hr	5760
rat, 0.1027 h, 125 mg/kg, oral, Wistar	114000
rat, 0.1096 h, 125 mg/kg, oral, Wistar	35700
rat, 0.1406 h, 125 mg/kg, oral, Wistar	101000
rat, 0.1438 h, 125 mg/kg, oral, Wistar	37300
rat, 0.1715 h, 125 mg/kg, oral, Wistar	96200
rat, 0.1781 h, 125 mg/kg, oral, Wistar	38700
rat, 0.2228 h, 125 mg/kg, oral, Wistar	93900
rat, 0.2329 h, 125 mg/kg, oral, Wistar	39900
rat, 0.2708 h, 125 mg/kg, oral, Wistar	88100
rat, 0.2808 h, 125 mg/kg, oral, Wistar	41000
rat, 0.3223 h, 125 mg/kg, oral, Wistar	79600
rat, 0.3356 h, 125 mg/kg, oral, Wistar	39800
rat, 0.3704 h, 125 mg/kg, oral, Wistar	71100
rat, 0.3836 h, 125 mg/kg, oral, Wistar	38300
rat, 0.4252 h, 125 mg/kg, oral, Wistar	65400
rat, 0.4315 h, 125 mg/kg, oral, Wistar	34600
rat, 0.5041 h, 125 mg/kg, oral, Wistar	57100
rat, 0.5205 h, 125 mg/kg, oral, Wistar	36100
rat, 0.7539 h, 125 mg/kg, oral, Wistar	41600
rat, 0.7671 h, 125 mg/kg, oral, Wistar	27600
rat, 1.007 h, 125 mg/kg, oral, Wistar	31400
rat, 1.014 h, 125 mg/kg, oral, Wistar	24000
rat, 1.5 h, 125 mg/kg, oral, Wistar	16900
rat, 1.514 h, 125 mg/kg, oral, Wistar	14900
rat, 2.002 h, 125 mg/kg, oral, Wistar	8750
rat, 2.014 h, 125 mg/kg, oral, Wistar	9350
rat, 2.498 h, 125 mg/kg, oral, Wistar	3470
rat, 2.514 h, 125 mg/kg, oral, Wistar	11300
rat, 3.014 h, 125 mg/kg, oral, Wistar	9840
rat, 3.507 h, 125 mg/kg, oral, Wistar	6900
rat, 4.007 h, 125 mg/kg, oral, Wistar	5980
rat, 4.507 h, 125 mg/kg, oral, Wistar	4860
rat, 5 h, 125 mg/kg, oral, Wistar	1820
rat, 129 s, 125 mg/kg, oral, Wistar	59800
rat, 173 s, 125 mg/kg, oral, Wistar	15700
rat, 247 s, 125 mg/kg, oral, Wistar	29800
rat, 248 s, 125 mg/kg, oral, Wistar	101000

Conditions	concentration in blood [ng/mL]
human [3], -2.858 h, dosed: methylene chloride, 350 ppm, duration: 6 hr, during exposure	5830
human [3], -2.95 h, dosed: methylene chloride, 100 ppm, duration: 6 hr, during exposure	1090
human [3], -58 s, dosed: methylene chloride, 100 ppm, duration: 6 hr, during exposure	1020
rat, 0.5086 h, 100000 ppm, dermal, duration: 4 hr, Fischer-344	57300
rat, 0.5196 h, 60000 ppm, dermal, duration: 4 hr, Fischer-344	29800
rat, 0.5257 h, 30000 ppm, dermal, duration: 4 hr, Fischer-344	11300
rat, 1.007 h, 100000 ppm, dermal, duration: 4 hr, Fischer-344	67300
rat, 1.008 h, 60000 ppm, dermal, duration: 4 hr, Fischer-344	45900
rat, 1.013 h, 30000 ppm, dermal, duration: 4 hr, Fischer-344	21100
rat, 1.988 h, 100000 ppm, dermal, duration: 4 hr, Fischer-344	79800
rat, 1.99 h, 60000 ppm, dermal, duration: 4 hr, Fischer-344	43400
rat, 1.996 h, 30000 ppm, dermal, duration: 4 hr, Fischer-344	30000
rat, 2.977 h, 100000 ppm, dermal, duration: 4 hr, Fischer-344	97700
rat, 2.987 h, 60000 ppm, dermal, duration: 4 hr, Fischer-344	44700
rat, 2.989 h, 30000 ppm, dermal, duration: 4 hr, Fischer-344	29800
rat, 3.973 h, 100000 ppm, dermal, duration: 4 hr, Fischer-344	98100
rat, 3.974 h, 60000 ppm, dermal, duration: 4 hr, Fischer-344	52200
rat, 3.978 h, 30000 ppm, dermal, duration: 4 hr, Fischer-344	23600

Cc1c([N+](=O)[O-])cc2c(c1[N+](=O)[O-])C(C)(C)CC2(C)C [musk moskene]
frog
Conditions	concentration in embryo medium [ng/mL]
0.1638 h	353
0.2136 h	293
0.2621 h	670
95.89 h	46.5
168.63 h	226
240 h	175
240.21 h	290
240.24 h	222

Oc1ccccc1 [phenol]
Conditions	concentration in urine [µM]
human [4], 0 h	61.4
human [4], 2 h	82.2
human [4], 4 h	186
human [4], 5.939 h	193
human [4], 8 h	143
human [4], 10 h	129
human [4], 12.06 h	109
human [4], 14.36 h	102
human [4], 15.52 h	80.2
human [4], 23.33 h	176
human [4], 26.24 h	68.4
human [4], 37.03 h	45.6
human [4], 38.55 h	45
human [4], 46.55 h	87.7
human [4], 47.52 h	141
human [4], 52 h	95.1
human [5], 0 h	314
human [5], 1.939 h	244
human [5], 4 h	187
human [5], 6.061 h	200
human [5], 8 h	99.3
human [5], 10.06 h	114
human [5], 18 h	121
human [5], 24.55 h	51
human [5], 30 h	39.3
human [5], 34.12 h	38
human [5], 42.3 h	38.5
human [5], 50.48 h	52.2
human [6], 0 h	72.9
human [6], 2 h	113
human [6], 4 h	226
human [6], 6 h	207
human [6], 8 h	143
human [6], 10 h	180
human [6], 12.06 h	144
human [6], 14 h	87.1
human [6], 20.36 h	70.2
human [6], 24.06 h	112
human [6], 27.03 h	80.5
human [6], 32 h	82.7
human [6], 38.06 h	73.4
human [6], 42.55 h	45.5
human [6], 47.58 h	65.6
human [6], 52.48 h	50.5

human [5], during exposure
Conditions	concentration in urine [µM]
-4 h	23.7
-2.061 h	124

CC(C)(C)O [tert-butanol]
human [3], dosed: methyl tert-butyl ether, 25 ppm, duration: 4 hr, male
Conditions	concentration in blood [µM]
0.1966 h	14.8
0.4673 h	15.1
0.8191 h	15.4
2.091 h	14.8
6.879 h	11.6
20.02 h	4.27

human [3], dosed: methyl tert-butyl ether, 25 ppm, duration: 4 hr, male, during exposure
Conditions	concentration in blood [µM]
-3.999 h	0.0102
-3.435 h	3.36
-2.296 h	6.17
-1.076 h	10.4
-0.2367 h	13.1
